Results collected from several papers.
Each line is one published result; the experiments were not run side by side.
CNR2: Cannabinoid receptor 2 (CNR2, Homo sapiens, UniProt P34972)
CASR: Extracellular calcium-sensing receptor (CASR, Homo sapiens, UniProt P41180)
F10: Coagulation factor X (F10, Homo sapiens, UniProt P00742)

C=C1CC/C=C(\C)CC[C@@H]2[C@@H]1CC2(C)C  Ki (CNR2; ligand displacement, radioligand; cell membranes): > 10 µM
CC(NCc1cccc(-n2cccn2)c1)c1csc2ccccc12 (stereo not shown)  EC50 (CASR; G protein activation, agonist, BRET): 0.444 µM
CCCCCc1cc(O)c2c(c1)OC(C)(C)[C@@H]1CC[C@@H](C)C=C21  Ki (CNR2; ligand displacement, radioligand; cell membranes): 0.028 µM
CC(=O)N[C@H]1Cc2ccc(cc2)OCCCC[C@@H](C(=O)N[C@@H](CCCNC(=N)N)C(=O)c2nc3ccccc3s2)NC(=O)[C@H](CC(C)C)NC1=O  IC50 (F10; enzyme activity, inhibitor, absorbance; with preincubation): 2.65 µM
CNC(C)Cc1ccc2c(c1)OCO2 (stereo not shown)  Ki (Solute carrier family 22 member 2 (SLC22A2, Homo sapiens, UniProt O15244); transporter uptake, inhibitor): 1.9 µM
C[C@@H](NCCCc1cccc(C(F)(F)F)c1)c1cccc2ccccc12  EC50 (CASR; G protein activation, agonist, BRET): 0.071 µM
CCC(CC)(NC(=O)c1ccc(C2CC2)c(Cc2ccc(F)cc2)n1)C(=O)NCCOCCOCCNC(=O)c1ccc2c(c1)C1(OC2=O)c2ccc(N(C)C)cc2[Si](C)(C)c2cc(N(C)C)ccc21  Ki (CNR2; ligand displacement, radioligand; cell membranes): 0.676 µM
CC(=O)N[C@H]1C/C=C/COc2ccc(cc2)C[C@@H](C(=O)N[C@@H](CCCNC(=N)N)C(=O)c2nc3ccccc3s2)NC(=O)[C@H](CC(C)C)NC1=O  IC50 (F10; enzyme activity, inhibitor, absorbance; with preincubation): 8.81 µM
CNC(=O)c1ccc(-c2cnn3ccc(C(=O)N(C)c4ccc(Cl)c(C(=O)O)c4)cc23)cc1  IC50 (Histamine H3 receptor (HRH3, Homo sapiens, UniProt Q9Y5N1); cell-free assay): > 30 µM
CC(C)C[C@@H]1NC(=O)[C@H](C(C)(C)C)NC(=O)[C@H](Cc2ccc(O)cc2)NC(=O)[C@@H]2CCCN2C(=O)[C@H](CCCCN)NC(=O)[C@H](CCCNC(=N)N)NC1=O  Ki (Neurotensin receptor type 1 (Ntsr1, Rattus norvegicus, UniProt P20789); ligand displacement, flow cytometry): > 100 µM
